Screening results: PubChem, several laboratories
An excerpt weighted towards active compounds, which were near 1.6% of everything screened.
HKDC1 inhibitor: inhibitors of human hexokinase HKDC1 | Q2TB90 | recombinant HKDC1, G6PDH/diaphorase resazurin coupled fluorescence | inhibition, % at 20 µM | actives 0.16% (n = 340,000) | AID 493160;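 active = inhibition above about 35% when tested at 20 µM, limit read from the data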
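Assay system: recombinant HKDC1 hexokinase; detection: coupled resazurin fluorescence, excitation 525 nm, emission 613 nm; benchmarks: DMSO-plus-enzyme-mix negative control, buffer-substituted positive control; compound dosing: single 20 µM dose; schedule: 90 min at room temperature in dark; also added: glucose plus 1 mM ATP as hexokinase substrates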
PKA-R1A activ: activates the PKA-R1A holoenzyme complex | actives 0.083% (n = 340,000) | activation, % at 11.4 µM | P00514+P68181 | PKA-R1A dissociation, Cy5-IP20 fluorescence polarization; scaled: DMSO 0%, 113 µM cGMP 100%;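 active = percent activation above the mean of all tested compounds plus 3 SD, cut at about 19% in these data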;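 also: higher means more PKAc released from R1A so a rise in polarization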
ATG4B inhibitor: ATG4B (human) cysteine protease inhibition; ATG4B cleavage of LC3-PLA2, NBD-HPC fluorescence, 1 h; inhibition, % at 8.33 µM; actives 0.51% (n = 340,000); AID 504462; in the data active = inhibition above about 40%
T cell HTS: T cell immune modulators affecting CD8 T cell-vesicle binding. 2C CD8+ T cell-vesicle binding, flow cytometry; hits give low values. response (vesicle binding), % at 7 µM. actives 0.068% (n = 330,000);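 active = response, share of CD8 T cells binding vesicles, and their 90th percentile fluorescence all below set limits, cut at about 80% in these data, passing the limit was not always enough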;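 also: values below 100% mean blocked vesicle binding to the CD8+ T cells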
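Assay system: 2C TCR transgenic mouse naive CD8+ T cells, MACS-purified | Read-out: CD8+ gate FL2 mean fluorescence as % of same-row positive control | Signal: High-throughput flow cytometry with anti-B7-1 and anti-CD8 staining | Timing: Binding step 1.5 h, 37 °C, antibody labelling 20 min, ice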
PKA-R2B activ: PKA-R2B complex activation. actives 0.079% (n = 340,000). PKA-R2B holoenzyme dissociation, Cy5-IP20 fluorescence polarization; R2B truncated from residue 108, S112A mutant; 0% DMSO only, 100% 113 µM cGMP. activation, % at 11.4 µM. AID 504700. P22694+P31323;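 active = activation above a cutoff set at the mean over all compounds plus 3 SD, cut at about 18% in these data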;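 also: higher means more holoenzyme dissociation and a rise in polarization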
Target sequence (P31323 whole entry, looked up, other chains not shown, the tested form may be a part): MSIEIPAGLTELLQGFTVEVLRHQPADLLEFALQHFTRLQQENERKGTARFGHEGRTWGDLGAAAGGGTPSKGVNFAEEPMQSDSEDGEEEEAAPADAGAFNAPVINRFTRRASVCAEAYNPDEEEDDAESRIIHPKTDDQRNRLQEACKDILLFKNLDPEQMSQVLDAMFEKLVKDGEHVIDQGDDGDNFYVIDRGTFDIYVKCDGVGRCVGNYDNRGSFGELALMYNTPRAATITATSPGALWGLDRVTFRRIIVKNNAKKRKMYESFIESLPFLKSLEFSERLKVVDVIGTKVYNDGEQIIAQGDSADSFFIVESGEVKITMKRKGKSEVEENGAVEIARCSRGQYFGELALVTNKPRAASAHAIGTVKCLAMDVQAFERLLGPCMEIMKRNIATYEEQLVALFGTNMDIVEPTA
PfG6PD inh: PfG6PD (Plasmodium falciparum) enzyme inhibition; PfGluPho enzyme, NADPH resazurin-diaphorase fluorescence; inhibition, % at 20 µM; actives 0.78% (n = 350,000); AID 504690;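 active = inhibition reaching at least a set limit at 20 µM in the primary screen, cut at about 59% in these data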
ATG4B confirm: ATG4B (human) inhibition, single-dose confirmed. shares compounds with ATG4B inhibitor. ATG4B protease fluorescent substrate cleavage assay. inhibition, % at 8.33 µM. actives 92% (n = 320). AID 504757; in the data active = inhibition above about 39%
PLA2 counter: counter-screen for ATG4B inhibitors: human phospholipase A2 | actives 66% (n = 1,600) | inhibition, % at 8.33 µM | purified PLA2, NBD-C6-HPC fluorescence, 45 min | shares compounds with ATG4B inhibitor | AID 588402; in the data active = inhibition above about 50%
Target sequence (P04054 whole entry, looked up): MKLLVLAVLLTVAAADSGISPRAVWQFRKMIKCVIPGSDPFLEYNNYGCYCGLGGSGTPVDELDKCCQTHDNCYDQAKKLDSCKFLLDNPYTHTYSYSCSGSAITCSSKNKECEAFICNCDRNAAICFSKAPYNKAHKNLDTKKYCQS
Numbers stand for hits; 0 = inactive; - = not tested or not shown.

SMILES	HKDC1 inhibitor	PKA-R1A activ	ATG4B inhibitor	T cell HTS	PKA-R2B activ	PfG6PD inh	PLA2 counter	others
CCC1(CC)CNC(=O)NC1	0	0	0	-	0	0	-
Nc1ccc2ccc(O)cc2c1	0	0	0	-	0	0	-
CCN(C(=S)NC(=O)C1CC1)c1ccccc1	0	0	0	0	0	0	-
CCOC(=O)c1sc2nc(N3CCOCC3)c3c(c2c1N)CCCC3	0	0	0	0	0	0	-
O=C(NCc1cccc(C(F)(F)F)c1)c1ccc2c(c1)OCCO2	0	0	0	0	0	0	-
C[C@H]1CCCCO[C@@H](CN(C)C(=O)NC2CCCCC2)[C@@H](C)CN([C@@H](C)CO)C(=O)c2cc(NC(=O)Cc3ccccc3)ccc2O1	-	0	-	-	0	0	-
Cc1sc2nc(C3CC3)nc(SCC(=O)N3c4ccccc4CC3C)c2c1C (stereo not drawn)	0	0	68	0	0	0	85
CN(Cc1ccc(F)cc1)S(=O)(=O)c1nnc(NC(=O)c2ccccc2)s1	0	0	0	0	0	0	-
Cc1cc(N/N=C/c2ccccc2F)nc(NCc2ccccc2)n1	0	0	59	0	0	0	79
CC(C)C(=O)Nc1nnc(CSCc2ccccc2F)s1	0	0	0	0	0	0	-
S=C(NCCSCc1c(Cl)cccc1Cl)Nc1ccccc1	0	0	45.5	0	0	0	50.3
COCc1ccc(C(=O)N2CCCC(Nc3ccc(C(C)C)cc3)C2)s1 (stereo not drawn)	0	0	72.4	0	0	0	75.6
Cc1ccc2c(nc3s/c(=C\c4ccc(-c5ccccc5C(=O)O)o4)c(=O)n32)c1C	0	0	0	0	0	0	-
O=C(O/N=C1/CCSc2ccccc21)c1ccccc1	0	0	42.1	0	0	0	0	ATG4B confirm=71.5
Cc1ncc(CC(=O)n2cc(C(=O)c3cc(F)ccc3O)cn2)s1	0	0	41	0	0	0	50
C=CCN1C(c2cccc(C(F)(F)F)c2)=CS/C1=C(/C#N)c1nnc(N2CCOCC2)n1-c1ccccc1	0	0	50	0	0	0	55
CCn1cc(C(=O)OCc2cccc(Br)c2)c(=O)c2ccc(C)nc21	0	0	46.2	0	0	0	53.3
C[C@@]12CCC=C[C@H]1[C@H](c1ccc3ccccc3c1Br)N(Cc1ccccc1)C2=O	0	0	50	0	0	0	76
O=[N+]([O-])c1c(NCCO)cc(N2CCCCCC2)c2nonc12	0	0	0	0	0	0	-
O=C1CC2(CCCCC2)CC(=O)N1CCc1ccccc1	0	0	0	-	0	0	-
COc1ccc(Cl)cc1C(=O)NC(=S)Nc1cc(-c2nc3ccccc3[nH]2)ccc1C	0	0	66	0	0	0	79
Cc1noc(C)c1NC(=O)N(C)C[C@H]1Oc2ccc(NC(=O)NC3CCCCC3)cc2C(=O)N([C@H](C)CO)C[C@@H]1C	0	0	0	0	0	0	-
CCS(=O)(=O)N1Cc2ccccc2CC1C(=O)Nc1nnc(SCc2c(Cl)cccc2Cl)s1 (stereo not drawn)	0	0	73.8	0	0	0	64.0
CC(/C=C1\SC(=S)N(NC(=O)c2ccc(C)cc2)C1=O)=C\c1ccccc1	0	0	0	0	0	0	-
CC(/C=C1\SC(=S)N(NS(=O)(=O)c2ccc(C)cc2)C1=O)=C\c1ccccc1	0	0	62.1	0	0	0	71.8
SMILES	HKDC1 inhibitor	PKA-R1A activ	ATG4B inhibitor	T cell HTS	PKA-R2B activ	PfG6PD inh	PLA2 counter	others
O=C(/C=C\c1ccccc1OC(=O)c1ccccc1F)c1cc2ccccc2o1	0	0	44.6	0	0	0	51.2
CN(C)c1nc(NCc2ccccc2)nc(N/N=C/c2ccccc2F)n1	-	-	-	0	-	-	-
CCNc1ccc(C(=O)OCC(=O)N(Cc2ccccc2)C(C)(C)C)cc1[N+](=O)[O-]	0	0	43.1	0	0	0	0
Cc1ccc(NC(=O)C2CCN(S(=O)(=O)c3ccc4c(c3)CCCC(=O)N4)CC2)cc1N(C)C	0	0	0	0	0	0	-
COc1ccc(S(=O)(=O)N2CCCOC2CNC(=O)C(=O)NCc2cccnc2)cc1 (stereo not drawn)	0	0	0	0	0	0	-
Cc1ccc(C)c(OCC(O)CN2CCC(Cc3ccccc3)CC2)c1 (stereo not drawn)	0	0	0	0	0	0	-
COc1ccc(-c2csc(NC(=O)c3ccc(C(C)(C)C)cc3)c2C(=O)O)cc1	0	-	47.4	0	-	0	52.5
S=C(NCc1ccco1)NC1CCCc2ccccc21 (stereo not drawn)	0	0	63	0	0	0	0
COc1ccc(N=C2S/C(=C\c3ccc(OC(C)C(=O)O)c(OC)c3)C(=O)N2CCc2c[nH]c3ccccc23)cc1 (stereo not drawn)	0	0	57.8	-	0	0	64.6
Cc1cccc(NC(=O)CN(C)C(=O)C2CC2)c1C	0	0	0	0	0	0	-
CCC[C@H]1CN(Cc2cccnc2)C(=O)[C@@H]1CC(=O)Nc1ccc(Br)cc1	-	0	-	-	0	0	-
COc1ccc(CNC(=O)C(c2ccc(C)o2)N(C(=O)c2csnn2)c2ccc(C(C)C)cc2)cc1 (stereo not drawn)	0	0	42.5	0	0	0	0
CCCNc1ccc(C(=O)OCC)cc1[N+](=O)[O-]	0	0	0	0	0	0	-
Fc1ccccc1Nc1ncnc2c1nnn2Cc1ccccc1	0	0	0	0	0	0	-
CCOc1ccc(NC(=O)c2cccc(-n3cccc3)c2)cc1S(=O)(=O)N1CCOCC1	-	0	-	0	0	-	-
Cc1ccccc1Oc1cc(NC(=O)CCCn2nc(C)c([N+](=O)[O-])c2C)cc([N+](=O)[O-])c1	0	0	66	0	0	0	63
COCc1ccc(C(=O)N2CCCC(Nc3ccc(C(C)C)cc3)C2)o1 (stereo not drawn)	0	0	53.2	0	0	0	59.0
C=Cc1ccc(COC(=O)c2cn(CC)c3nc(C)ccc3c2=O)cc1	0	0	40.3	0	0	0	0
Cn1c(-c2ccc3c(c2)OCO3)cnc1NCc1cccc(Cl)c1	0	0	52	0	0	0	58
Cc1cc(C)cc(S(=O)(=O)c2cn(C)c3cc(N4CCN(C)CC4)c(F)cc3c2=O)c1	0	0	0	0	0	0	-
CCn1cc(C(=O)OCC(=O)OC2CC(C)CCC2C(C)C)c(=O)c2ccc(C)nc21 (stereo not drawn)	0	0	70.7	0	0	0	70.5
CCN(CC)S(=O)(=O)c1ccc(Cl)c(NC(=O)COC(=O)c2ccc(O)cc2)c1	0	0	0	0	0	0	-
